Assay results from article PMC2649372 (Biochemistry, 2008).
Where a chain is given by its changes, count along the chain named. Marks after values point to notes of the source that are not given here.

What was measured:
Assay in all cases: Agonist-induced currents, voltage clamp electrophysiology in Xenopus oocytes
Format in all cases: cell-based
[1] = molecular target: T1, N128E mutant 5-HT3 receptor (mouse 5-HT3A subunit) (Mus musculus, UniProt P23979, N128E); details: N128E
T1 sequence (P23979 24-483 isoform P23979-2 N128E limits assumed): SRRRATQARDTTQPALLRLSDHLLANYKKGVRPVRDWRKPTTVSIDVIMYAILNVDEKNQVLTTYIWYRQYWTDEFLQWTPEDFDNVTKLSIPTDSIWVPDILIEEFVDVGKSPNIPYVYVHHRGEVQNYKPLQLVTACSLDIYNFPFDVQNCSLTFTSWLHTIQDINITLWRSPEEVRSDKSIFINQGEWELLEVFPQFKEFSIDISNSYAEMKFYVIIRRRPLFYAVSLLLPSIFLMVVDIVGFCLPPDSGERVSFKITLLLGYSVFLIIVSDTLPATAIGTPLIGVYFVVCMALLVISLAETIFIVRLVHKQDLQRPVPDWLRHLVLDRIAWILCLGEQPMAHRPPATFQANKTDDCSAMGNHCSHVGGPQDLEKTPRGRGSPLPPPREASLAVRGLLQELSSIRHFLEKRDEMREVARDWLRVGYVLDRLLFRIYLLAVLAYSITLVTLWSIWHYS

[2] = molecular target: T2, N128Q mutant 5-HT3 receptor (mouse 5-HT3A subunit) (Mus musculus, UniProt P23979, N128Q); details: N128Q
T2 sequence (P23979 24-483 isoform P23979-2 N128Q limits assumed): T1 sequence (P23979 24-483 isoform P23979-2 N128E limits assumed) with E105Q

[3] = molecular target: T3, N128V mutant 5-HT3 receptor (mouse 5-HT3A subunit) (Mus musculus, UniProt P23979, N128V)
T3 sequence (P23979 24-483 isoform P23979-2 N128V limits assumed): T1 sequence (P23979 24-483 isoform P23979-2 N128E limits assumed) with E105V

[4] = molecular target: T4, E129D mutant 5-HT3 receptor (mouse 5-HT3A subunit) (Mus musculus, UniProt P23979, E129D); details: E129D
T4 sequence (P23979 24-483 isoform P23979-2 E129D limits assumed): T1 sequence (P23979 24-483 isoform P23979-2 N128E limits assumed) with E105N, E106D

[5] = molecular target: T5, E129-Nha mutant 5-HT3 receptor (mouse 5-HT3A subunit) (Mus musculus, UniProt Q6J1J7)
T5 sequence (Q6J1J7 24-483): T1 sequence (P23979 24-483 isoform P23979-2 N128E limits assumed) with E105N, F436L
Procedure, shortened: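 Mouse 5-HT3A receptor carrying Nha or Akp, introduced by nonsense suppression. Stage V-VI Xenopus oocytes were co-injected with 5 ng cRNA and 25 ng photodeprotected aminoacyl-tRNA. Controls received tRNA without an amino acid. At 24-72 h, agonist currents were recorded by two-electrode voltage clamp at -60 mV, 22-25 °C, in Ca-free ND96 (pH 7.5).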

EC50 [1] | pEC50 [1] | EC50 [2] | pEC50 [2] | EC50 [3] | pEC50 [3] | EC50 [4] | pEC50 ([4]; SR = small (<100 nA) responses) | Compound | nH (Hill coefficient) [1] | nH (Hill coefficient) [2] | nH (Hill coefficient) [3] | nH (Hill coefficient) [4] | size of agonist response (current) [4] | EC50 [5] | nH (Hill coefficient) [5] | pEC50 [5]
280 nM | 6.56 ± 0.03 | 3000 nM | 5.52 ± 0.18 ^b | 74 nM | 7.13 ± 0.02 ^b | 250 nM | 6.60 ± 0.10 | N=C(N)NC(=N)Nc1cccc(Cl)c1 [mCPBG, m-chlorophenylbiguanide] | 1.81 ± 0.019 | 2.41 ± 0.16 | 5.07 ± 0.85 ^b | 1.19 ± 0.31 | > 5 µA | 560 nM | 1.91 ± 0.60 | 6.25 ± 0.07
 |  |  |  |  |  |  |  | NCCc1c[nH]c2ccc(O)cc12 [5-HT, 5-hydroxytryptamine] | 1.48 ± 0.18 ^b | 2.11 ± 0.29 | 3.18 ± 0.60 | 1.81 ± 0.16 ^b | > 5 µA | 3500 nM | 1.18 ± 0.12 ^b | 5.45 ± 0.04
